PMC12700136 (Journal of medicinal chemistry, 2025)
Read-outs that look alike come from different tables or passages of the source.

Key:
[1] = target: T1, ClpP (Homo sapiens, UniProt Q16740); test: Thermal shift assay; format: binding; conditions: MDA-MB-468 lysates; for ClpP binding/stabilization by TSA (comparison in words): heated at 67 °C, WB
Summary of the method: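 Test compound at increasing concentrations added to 10 μg MDA-MB-468 lysate, 15 min at 23 °C. Heated 67 °C for 3 min, precipitated 3 min at 23 °C, spun 14,000 rpm, 20 min, 4 °C. Soluble ClpP detected by anti-ClpP immunoblot against unheated and no-compound controls; quantified as mean ± SD of two independent experiments.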

[2] = target: purified human ClpP (hClpP) (Homo sapiens, UniProt Q16740); test: Differential scanning fluorimetry; format: binding; conditions: vs DMSO
Chain of purified human ClpP (hClpP) (Q16740 57-277): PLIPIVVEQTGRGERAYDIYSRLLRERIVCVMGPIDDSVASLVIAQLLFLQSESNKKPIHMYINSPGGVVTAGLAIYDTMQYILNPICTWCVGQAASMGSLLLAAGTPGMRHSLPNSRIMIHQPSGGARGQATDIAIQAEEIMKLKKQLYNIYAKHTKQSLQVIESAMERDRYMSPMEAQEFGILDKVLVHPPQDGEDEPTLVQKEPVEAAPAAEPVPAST
Summary of the method: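 Human ClpP lacking mitochondrial sequence, expressed in E. coli BL21(DE3) as N-terminal 2x(His6-thrombin)-SUMO-TEV fusion (1 mM IPTG, 4 h, 37 °C), cobalt-resin purified. Protein at 0.5 mg/mL final in 25 mM Tris-HCl pH 7.5 with SYPRO Orange; held 25 °C 2 min, ramped 25–95 °C at 0.05 °C/s. ΔTm versus DMSO; mean ± SD, four independent experiments.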

[3] = tested on: MDA-MB-468 cells; test: Seahorse mitochondrial respiration assay; format: cell-based, human; conditions: 50 nM for 12, 24 and 48 h
Summary of the method: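 Cells were plated at 250,000 per well and treated for 12, 24 or 48 h. One hour before reading, medium was changed to XF DMEM (1 mM pyruvate, 2 mM glutamine, 10 mM glucose, pH 7.4). The Mito Stress Test used final 1 μM oligomycin, 1 μM FCCP and 0.5 μM antimycin A. OCR was read at baseline and after sequential oligomycin, FCCP and rotenone additions.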

[4] = Mouse pharmacokinetic study; format: in vivo; conditions: Swiss albino mice, single IP administration, 50 mg/kg
Summary of the method: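 Three male Swiss Albino mice received a single intraperitoneal dose in 100% v/v normal saline. About 60 μL of blood was drawn at 0.5, 2 and 8 h. Plasma was stored at −70 °C until a fit-for-purpose LC-MS/MS assay. Concentrations are the average of the 3 mice, with ± SEM.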

[5] = tested on: MCF-7 cells; test: Viability assay; format: cell-based, human; conditions: for IC50: read-out: IC50 (viability)
Summary of the method: (§1)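 Cells (DMEM/F12 + GlutaMax, 10% FBS, 1% pen-strep) seeded at 5,000 per well 24 h before dosing, in quadruplicate. Medium replaced with test compound-containing medium for 72 h. Viability read after 3 h AlamarBlue incubation by colorimetric change, normalized to vehicle control. IC50 from curves; mean ± SD of three independent experiments.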

[6] = tested on: MDA-MB-231 cells; test: Viability assay; format: cell-based, human; conditions: MDA-MB-231, 72 h; for IC50: read-out: IC50 (viability)
Summary of the method: as §1

[7] = target: T1, ClpP; test: Thermal shift assay; format: cell-based; conditions: MDA-MB-468 cells treated 30 min
Summary of the method: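 MDA-MB-468 cells seeded at 1 million per well the day before, then exposed to test compound for 30 min at 37 °C. Washed in PBS, scraped into PBS with […] inhibitors, heated 67 °C for 3 min, lysed by freeze–thaw, spun 14,000 rpm 20 min at 4 °C. Soluble ClpP immunoblotted; normalized quantification, mean ± SD of two independent experiments.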

[8] = tested on: DAP13; test: DAP13 degradation assay; format: cell-based, human; conditions: 24 h, MDA-MB-468 cells; for DAP13 degraded: 25 nM; for DAP13 degradation at high concentrations: 100, 150 and 200 nM
[9] = tested on: MDA-MB-468 cells; test: Western blot analysis of apoptosis markers; format: cell-based, human; conditions: 1 μM, 72 h
Summary of the method: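 MDA-MB-468 cells exposed to vehicle or 1 μM test compound for 72 h. Lysates probed by immunoblot for apoptosis markers including caspase-3. Blots representative of two independent experiments.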

[10] = tested on: BT-474 cells; test: Viability assay; format: cell-based, human; conditions: BT-474, 72 h; for IC50: read-out: IC50 (viability)
Summary of the method: as §1

[11] = tested on: ONC212-resistant MDA-MB-468 cells; test: Viability assay; format: cell-based, human; conditions: for IC50: read-out: IC50 (viability); for increase in the IC50 value, resistant vs wild-type cells: ONC212-resistant vs wild-type MDA-MB-468, 72 h
Summary of the method: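 Resistant MDA-MB-468 line selected by continuous 50 nM reference ClpP agonist, medium changed every 3 days. Cells expanded drug-free and re-exposed over several cycles until growth exceeded death. Wild-type and resistant cells seeded at 5,000 per well, quadruplicate, and dosed 72 h. AlamarBlue read after 3 h, normalized to vehicle; mean ± SD, three independent experiments.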

[12] = tested on: SK-BR-3 cells; test: Viability assay; format: cell-based, human; conditions: SK-BR-3, 72 h; for IC50: read-out: IC50 (viability)
Summary of the method: as §1

[13] = tested on: MDA-MB-468 cells; test: Flow-cytometry-based apoptosis detection; format: cell-based, human; conditions: 1 μM, 72 h
Summary of the method: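 MDA-MB-468 cells given DMSO or 1 μM test compound for 72 h at 37 °C, 5% CO2. Washed twice in FACS buffer (50 mM PBS, 2 mM EDTA, 2% FBS), stained with fixable viability dye eFluor 780 for 30 min at 4 °C, washed, then analysed by flow cytometry for dead-cell labelling.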

[14] = tested on: MDA-MB-468 cells; test: Viability assay; format: cell-based, human; conditions: for IC50: read-out: IC50 (viability)
Summary of the method: as §1

[15] = tested on: cancer cells; conditions: cited from earlier work

T1 sequence (Q16740 57-277): as above

CC(=O)NCCOc1cc(C(F)(F)F)ccc1CN1C(=O)C2=C(CCN(Cc3cccc(C#N)c3)C2)N2CCN=C12 [Compound 10, N-(2-(2-((7-(3-Cyanobenzyl)-5-oxo-1,2,6,7,8,9-hexahydroimidazo[1,2-a]pyrido[3,4-e]pyrimidin-4(5H)-yl)-methyl)-5-(trifluoromethyl)phenoxy)ethyl)acetamide]
ClpP binding/stabilization by TSA (comparison in words) [1]: decreased ClpP binding compared to 9 but similar to ONC212

NCCCCCc1cc(C(F)(F)F)ccc1CN1C(=O)C2=C(CCN(Cc3ccccc3)C2)N2CCN=C12 [Compound 1, 4-(2-(5-Aminopentyl)-4-(trifluoromethyl)benzyl)-7-benzyl-2,4,6,7,8,9-hexahydroimidazo[1,2-a]pyrido[3,4-e]pyrimidin-5(1H)-one]
ClpP binding/stabilization by TSA (comparison in words) [1]: marginally improved binding to ClpP compared to ONC212

CC(=O)NCCCCCc1cc(C(F)(F)F)ccc1CN1C(=O)C2=C(CCN(Cc3cccc(C#N)c3)C2)N2CCN=C12 [Compound 6, N-(5-(2-((7-(3-Cyanobenzyl)-5-oxo-1,2,6,7,8,9-hexahydroimidazo[1,2-a]pyrido[3,4-e]pyrimidin-4(5H)-yl)-methyl)-5-(trifluoromethyl)phenyl)pentyl)acetamide]
ClpP binding/stabilization by TSA (comparison in words) [1]: much reduced binding to ClpP

CC(=O)NCCCCCc1cc(C(F)(F)F)ccc1CN1C(=O)C2=C(CCN(Cc3ccccc3)C2)N2CCN=C12 [Compound 5, N-(5-(2-((7-Benzyl-5-oxo-1,2,6,7,8,9-hexahydroimidazo[1,2-a]pyrido[3,4-e]pyrimidin-4(5H)-yl)methyl)-5-(trifluoromethyl)-phenyl)pentyl)acetamide]
ClpP binding/stabilization by TSA (comparison in words) [1]: much reduced binding to ClpP

N#Cc1cccc(CN2CCC3=C(C2)C(=O)N(Cc2ccc(C(F)(F)F)cc2CCCCCN)C2=NCCN23)c1 [Compound 2, 3-((4-(2-(5-Aminopentyl)-4-(trifluoromethyl)benzyl)-5-oxo-1,2,4,5,8,9-hexahydroimidazo[1,2-a]pyrido[3,4-e]pyrimidin-7(6H)-yl)methyl)benzonitrile]
improvement in ClpP binding compared to ONC212 and compound 1 ([1]; TSA): approximately 2 fold

N#Cc1cccc(CN2CCC3=C(C2)C(=O)N(Cc2ccc(C(F)(F)F)cc2OCCN)C2=NCCN23)c1 [Compound 9, 3-((4-(2-(2-Aminoethoxy)-4-(trifluoromethyl)benzyl)-5-oxo-1,2,4,5,8,9-hexahydroimidazo[1,2-a]pyrido[3,4-e]pyrimidin-7(6H)-yl)methyl)benzonitrile]
thermal shift of purified hClpP (DSF) [2]: very significant thermal shift
effect on basal respiration, ATP generation and maximal respiration [3]: reduced basal respiration, ATP generation and maximal respiration at all time points tested
bioavailability (plasma concentrations) [4]: bioavailable in mice via IP injection
tolerability [4]: well tolerated
IC50 ([5]; Homo sapiens, MCF7, 72 h): 7 nM
fold improvement of IC50 vs ONC212 ([5]; MCF-7, 72 h): approximately 9 fold
IC50 ([6]; Homo sapiens): 13.9 nM
fold improvement of IC50 vs ONC212 [6]: approximately 3.5 fold
concentration at which ClpP was stabilized (TSA in live cells) [7]: 0.08 µM
DAP13 degraded [8]: more than 50%
DAP13 degradation at high concentrations [8]: degraded DAP13
cleaved caspase 3 and cleaved PARP levels [9]: increased the cleaved caspase 3 and cleaved PARP levels
protein levels of full-length caspase 3 and PARP [9]: reduction
fold improvement of IC50 vs ONC212 [10]: approximately 4 fold
IC50 ([10]; Homo sapiens): 8 nM
IC50 ([11]; Homo sapiens, MDA-MB-468, 72 h): 27.7 nM
increase in the IC50 value, resistant vs wild-type cells [11]: 2.6 fold
IC50 ([12]; Homo sapiens): 11.5 nM
fold improvement of IC50 vs ONC212 [12]: approximately 10 fold
late-stage apoptosis (eFluor 780) [13]: effectively induced late-stage apoptosis
IC50 ([14]; Homo sapiens, MDA-MB-468, 72 h): 10.6 nM
fold improvement of IC50 vs ONC212 ([14]; MDA-MB-468, 72 h): approximately 3.5 fold
concentration at which ClpP was stabilized (TSA) [1]: 0.313 µM
ClpP binding/stabilization by TSA (comparison in words) [1]: superior stabilization of ClpP

Cc1ccccc1CN1C(=O)C2=C(CCN(Cc3ccccc3)C2)N2CCN=C12 [ONC201]
concentrations required to significantly affect cancer cell survival [15]: micromolar range

NCCCCCc1cc(F)ccc1CN1C(=O)C2=C(CCN(Cc3ccccc3)C2)N2CCN=C12 [Compound 3, 4-(2-(5-Aminopentyl)-4-fluorobenzyl)-7-benzyl-2,4,6,7,8,9-hexahydroimidazo[1,2-a]pyrido[3,4-e]pyrimidin-5(1H)-one]
ClpP binding/stabilization by TSA (comparison in words) [1]: weaker ClpP binding

O=C1C2=C(CCN(Cc3ccccc3)C2)N2CCN=C2N1Cc1ccc(C(F)(F)F)cc1 [ONC212, reference compound]
thermal shift of purified hClpP (DSF) [2]: very significant thermal shift
effect on basal respiration, ATP generation and maximal respiration [3]: significantly affected these mitochondrial functions only at 48 h
IC50 ([5]; MCF-7, 72 h): 63.7 nM
IC50 [6]: 50.5 nM
concentration at which ClpP was stabilized (TSA in live cells) [7]: 0.63 µM
DAP13 degraded [8]: did not significantly degrade DAP13
DAP13 degradation at high concentrations [8]: degraded DAP13
protein levels of full-length caspase 3 and PARP [9]: reduction
IC50 [10]: 32.7 nM
increase in the IC50 value, resistant vs wild-type cells [11]: approximately 10 fold
IC50 ([11]; ONC212-resistant MDA-MB-468, 72 h): 351 nM
IC50 [12]: 115 nM
late-stage apoptosis (eFluor 780) [13]: effectively induced late-stage apoptosis
IC50 ([14]; MDA-MB-468 (wild-type), 72 h): 35.2 nM
concentration at which ClpP was stabilized (TSA) [1]: ≥ 2.5 µM

CNC(=O)CN(C)CCCCCc1cc(C(F)(F)F)ccc1CN1C(=O)C2=C(CCN(Cc3cccc(C#N)c3)C2)N2CCN=C12 [Compound 8, 2-((5-(2-((7-(3-Cyanobenzyl)-5-oxo-1,2,6,7,8,9-hexahydroimidazo[1,2-a]pyrido[3,4-e]pyrimidin-4(5H)-yl)-methyl)-5-(trifluoromethyl)phenyl)pentyl)(methyl)amino)-N-methylacetamide]
ClpP binding/stabilization by TSA (comparison in words) [1]: recovered to the same level as that of compound 2

CN(C)CCCCCc1cc(C(F)(F)F)ccc1CN1C(=O)C2=C(CCN(Cc3cccc(C#N)c3)C2)N2CCN=C12 [Compound 7, 3-((4-(2-(5-(Dimethylamino)pentyl)-4-(trifluoromethyl)-benzyl)-5-oxo-1,2,4,5,8,9-hexahydroimidazo[1,2-a]pyrido[3,4-e]pyrimidin-7(6H)-yl)methyl)benzonitrile]
ClpP binding/stabilization by TSA (comparison in words) [1]: recovered to the same level as that of compound 2
